Data from ChEMBL document CHEMBL3108698, “Targeting low-druggability bromodomains: fragment based screening and inhibitor design against the BAZ2B bromodomain” (J Med Chem, 2013).

Legend:
[1] = target: Bromodomain adjacent to zinc finger domain protein 2B (Homo sapiens) (UniProt Q9UIF8); test: Displacement of biotinylated H3Kac14 peptide from His6-tagged human BAZ2B expressed in Escherichia coli BL21(DE3) at 200 uM after 30 mins by AlphaLISA assay relative to control
[2] = target: Bromodomain-containing protein 2 (Homo sapiens) (UniProt P25440); test: Binding affinity to BRD2 bromodomain-2 (unknown origin) assessed as change in melting temperature at 100 uM by differential scanning fluorimetric analysis
Method in brief: (§1)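 SYPRO Orange (1:1000) thermal shift with 2 μM bromodomain and 100 μM compound (final), 0.1% DMSO final, in 10 mM HEPES, 500 mM NaCl, 5% glycerol, 0.5 mM TCEP. Tm taken as the minimum of the negative first derivative of the melt curve. Run in triplicate; averages reported.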

[3] = target: CREB-binding protein (Homo sapiens) (UniProt Q92793); test: Binding affinity to CREBBP (unknown origin) assessed as change in melting temperature at 100 uM by differential scanning fluorimetric analysis; method in brief: as §1
[4] = target: Bromodomain-containing protein 2 (Homo sapiens) (UniProt P25440); test: Binding affinity to BRD2 bromodomain-1 (unknown origin) assessed as change in melting temperature at 100 uM by differential scanning fluorimetric analysis; method in brief: as §1

Sequence of Bromodomain adjacent to zinc finger domain protein 2B (Homo sapiens) (Q9UIF8 whole entry, the tested form may be a part): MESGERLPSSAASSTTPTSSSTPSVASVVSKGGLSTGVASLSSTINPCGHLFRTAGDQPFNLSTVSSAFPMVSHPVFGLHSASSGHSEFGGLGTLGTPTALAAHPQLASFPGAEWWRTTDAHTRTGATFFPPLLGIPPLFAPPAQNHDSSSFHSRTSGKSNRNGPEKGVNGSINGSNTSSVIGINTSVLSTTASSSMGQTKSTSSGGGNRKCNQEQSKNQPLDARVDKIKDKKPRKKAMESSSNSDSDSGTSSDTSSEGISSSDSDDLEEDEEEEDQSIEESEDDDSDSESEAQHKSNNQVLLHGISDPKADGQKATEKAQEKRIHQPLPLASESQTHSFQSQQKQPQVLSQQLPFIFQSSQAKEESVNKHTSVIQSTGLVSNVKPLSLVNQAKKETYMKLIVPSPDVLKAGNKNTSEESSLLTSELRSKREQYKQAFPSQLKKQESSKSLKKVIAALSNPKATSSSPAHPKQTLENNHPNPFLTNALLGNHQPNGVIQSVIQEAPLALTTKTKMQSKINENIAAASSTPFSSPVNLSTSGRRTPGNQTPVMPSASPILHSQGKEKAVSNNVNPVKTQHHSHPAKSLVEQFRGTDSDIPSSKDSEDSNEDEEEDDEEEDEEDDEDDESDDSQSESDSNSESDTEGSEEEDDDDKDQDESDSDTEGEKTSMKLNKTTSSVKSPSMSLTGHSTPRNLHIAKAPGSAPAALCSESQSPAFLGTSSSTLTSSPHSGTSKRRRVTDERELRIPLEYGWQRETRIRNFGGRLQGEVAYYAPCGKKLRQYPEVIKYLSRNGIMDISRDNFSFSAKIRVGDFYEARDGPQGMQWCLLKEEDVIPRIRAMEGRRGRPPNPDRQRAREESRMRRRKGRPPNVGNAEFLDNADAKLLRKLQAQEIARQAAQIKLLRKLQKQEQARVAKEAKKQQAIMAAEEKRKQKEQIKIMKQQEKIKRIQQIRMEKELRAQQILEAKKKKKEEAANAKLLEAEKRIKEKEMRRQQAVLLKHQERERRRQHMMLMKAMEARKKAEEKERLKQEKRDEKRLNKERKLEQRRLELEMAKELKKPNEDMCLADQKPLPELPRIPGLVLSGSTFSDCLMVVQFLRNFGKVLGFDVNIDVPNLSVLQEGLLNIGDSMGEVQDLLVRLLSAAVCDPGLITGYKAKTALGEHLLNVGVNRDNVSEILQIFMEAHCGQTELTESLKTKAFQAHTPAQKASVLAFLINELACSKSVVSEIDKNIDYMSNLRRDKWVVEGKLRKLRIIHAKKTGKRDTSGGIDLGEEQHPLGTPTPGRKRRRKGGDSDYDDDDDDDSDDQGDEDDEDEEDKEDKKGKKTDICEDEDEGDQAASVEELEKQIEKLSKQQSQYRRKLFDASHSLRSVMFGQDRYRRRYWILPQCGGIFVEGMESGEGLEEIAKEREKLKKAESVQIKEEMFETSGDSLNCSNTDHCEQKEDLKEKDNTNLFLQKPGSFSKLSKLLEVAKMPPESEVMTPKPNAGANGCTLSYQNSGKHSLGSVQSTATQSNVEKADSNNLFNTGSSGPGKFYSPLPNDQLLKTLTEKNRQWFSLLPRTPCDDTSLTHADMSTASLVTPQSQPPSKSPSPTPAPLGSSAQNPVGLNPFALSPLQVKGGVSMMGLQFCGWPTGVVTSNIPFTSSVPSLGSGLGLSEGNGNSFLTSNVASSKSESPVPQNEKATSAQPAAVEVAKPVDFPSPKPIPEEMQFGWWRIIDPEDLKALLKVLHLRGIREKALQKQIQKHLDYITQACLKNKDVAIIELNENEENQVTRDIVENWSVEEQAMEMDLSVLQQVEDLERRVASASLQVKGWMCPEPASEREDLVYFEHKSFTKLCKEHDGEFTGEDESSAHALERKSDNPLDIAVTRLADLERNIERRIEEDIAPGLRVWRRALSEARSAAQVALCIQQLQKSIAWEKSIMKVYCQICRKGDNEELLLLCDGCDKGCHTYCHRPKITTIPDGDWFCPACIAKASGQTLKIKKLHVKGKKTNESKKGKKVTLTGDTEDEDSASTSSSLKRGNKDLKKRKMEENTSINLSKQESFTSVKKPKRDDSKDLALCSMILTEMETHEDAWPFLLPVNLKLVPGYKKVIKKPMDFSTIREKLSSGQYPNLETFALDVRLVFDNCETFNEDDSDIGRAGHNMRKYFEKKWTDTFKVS
Sequence of Bromodomain-containing protein 2 (Homo sapiens) (P25440 whole entry, looked up): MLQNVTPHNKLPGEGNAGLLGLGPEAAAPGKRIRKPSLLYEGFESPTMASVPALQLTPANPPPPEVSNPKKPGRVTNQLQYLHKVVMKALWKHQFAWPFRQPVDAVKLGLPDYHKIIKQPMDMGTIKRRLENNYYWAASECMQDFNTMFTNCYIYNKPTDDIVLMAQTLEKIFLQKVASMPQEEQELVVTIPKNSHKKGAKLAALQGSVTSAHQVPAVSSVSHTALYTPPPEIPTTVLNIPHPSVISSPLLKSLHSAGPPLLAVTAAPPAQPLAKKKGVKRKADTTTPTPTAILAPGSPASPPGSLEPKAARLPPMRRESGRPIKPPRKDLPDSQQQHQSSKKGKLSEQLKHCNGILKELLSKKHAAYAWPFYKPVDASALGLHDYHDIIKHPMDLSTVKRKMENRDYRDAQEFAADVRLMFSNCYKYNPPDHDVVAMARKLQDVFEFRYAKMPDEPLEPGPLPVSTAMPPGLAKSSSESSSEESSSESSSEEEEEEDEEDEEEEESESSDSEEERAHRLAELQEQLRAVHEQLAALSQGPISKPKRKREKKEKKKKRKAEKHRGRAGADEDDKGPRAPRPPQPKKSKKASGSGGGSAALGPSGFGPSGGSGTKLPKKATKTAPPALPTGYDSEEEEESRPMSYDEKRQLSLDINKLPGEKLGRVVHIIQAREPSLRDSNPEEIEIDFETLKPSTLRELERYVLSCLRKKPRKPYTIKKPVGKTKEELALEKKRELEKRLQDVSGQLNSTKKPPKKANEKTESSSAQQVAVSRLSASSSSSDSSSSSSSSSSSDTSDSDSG

| SMILES | inhibition [1] [%] | also measured |
| --- | --- | --- |
| CNC(=O)N1CCc2[nH]c3ccc(Cl)cc3c2C1 | – | ΔTm [2]: -0.2 °C; ΔTm [3]: 2.1 °C; ΔTm [4]: -0.6 °C |
| CC(=O)N1CCc2c(c3cccc4c3n2CCS4)C1 | 70 | – |
| CC(=O)N1CCc2[nH]c3ccc(C(=O)O)cc3c2C1 | 48 | – |
| CC(=O)N1CCc2[nH]c3ccc(Oc4ccccc4)cc3c2C1 | 65 | – |
| CC(=O)N1CCc2[nH]c3ccc(N(C)C(C)=O)cc3c2C1 | 65 | – |
| CC(=O)N1CCc2[nH]c3c(O)ccc(Cl)c3c2C1 | 52 | – |
| CC(=O)N1CCc2[nH]c3ccc(Br)cc3c2C1 | – | ΔTm [2]: 3.5 °C; ΔTm [3]: 8.1 °C; ΔTm [4]: 7.3 °C |

Further lines, with some results ahead:

| inhibition [1] [%] | SMILES | also measured |
| --- | --- | --- |
| 55 | CC(=O)N1CCc2[nH]c3ccc(-c4cccnc4)cc3c2C1 | – |
| 63 | CC(=O)N1CCc2c(c3cccc4c3n2C(=O)CN4C)C1 | – |
| 60 | CC(=O)N1CCc2c(c3cc(Br)ccc3n2S(=O)(=O)c2ccc(C)cc2)C1 | – |
| 38 | CC(=O)N1CCc2c(c3cc(Br)ccc3n2C(=O)OC(C)(C)C)C1 | – |
